Bioassay records as filed in PubChem.
TLR4 MyD88 comp: blocks binding of human TLR4 to MyD88. HeLa CL3-4 TLR4/MyD88 BLA complementation, FRET ratio. inhibition, % at 8.4 µM. O00206+Q99836. hit rate 0.18% among 200,000; in the data active means inhibition above about 25%
NTR1 agonist: agonists of human neurotensin receptor NTR1; activation, % at 20 µM; hit rate 0.17% among 330,000; P30989; NTR1-U2OS beta-arrestin-GFP spot imaging, agonist mode;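 active means activation at or above 40% of the spot to cytoplasm intensity ratio, with at least 20 cells analyzed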
TLR9-MyD88 block: TLR9-MyD88 interaction inhibition. inhibition, % at 4.98 µM. hit rate 0.21% among 340,000. CHO BLA complementation TLR9-MyD88, CCF4 FRET ratio;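 active means inhibition above the mean over all tested compounds plus 3 SD, cut at about 21% in these data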
NOD2-RIPK2 inh: NOD2-RIPK2 protein interaction inhibition. O43353. CHO BLA complementation NOD2-RIPK2, CCF4 ratio. inhibition, % at 4.98 µM. hit rate 0.38% among 360,000. AID 624267; in the data active means inhibition above about 21%
Target sequence (O43353 whole entry, looked up): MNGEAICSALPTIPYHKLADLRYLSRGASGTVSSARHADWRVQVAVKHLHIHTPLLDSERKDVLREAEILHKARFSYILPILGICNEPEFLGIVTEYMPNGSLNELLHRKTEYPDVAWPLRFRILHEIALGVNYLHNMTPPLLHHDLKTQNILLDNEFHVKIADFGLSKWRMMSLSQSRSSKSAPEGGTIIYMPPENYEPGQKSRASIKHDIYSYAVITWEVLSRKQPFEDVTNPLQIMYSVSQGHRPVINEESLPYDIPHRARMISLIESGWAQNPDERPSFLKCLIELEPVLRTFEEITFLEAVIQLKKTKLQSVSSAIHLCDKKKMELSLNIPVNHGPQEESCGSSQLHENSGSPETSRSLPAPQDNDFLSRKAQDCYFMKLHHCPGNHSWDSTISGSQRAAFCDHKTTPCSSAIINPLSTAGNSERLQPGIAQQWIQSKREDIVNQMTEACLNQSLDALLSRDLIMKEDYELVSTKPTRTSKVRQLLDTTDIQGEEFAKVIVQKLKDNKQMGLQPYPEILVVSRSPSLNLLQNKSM
MC4R antag cAMP: antagonists of human melanocortin 4 receptor (MC4R) | MC4R-expressing cells, MTII-stimulated cAMP, LANCE TR-FRET | inhibition, % at 6.5 µM | hit rate 0.48% among 360,000 | AID 540295;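 active means inhibition above its plate's cutoff, the mean of tested wells on that plate plus 3 SD, cut at about 29% in these data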
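System: U2OS cells stably expressing human melanocortin 4 receptor (MC4R). Reagent: Melanotan II challenge after compound preincubation. Doses: 6.5 µM. Times: 30-min compound, 1-h challenge, 1-h detection, room temperature. Measured by: TR-FRET with Eu-cAMP and labeled anti-cAMP, 671 nm. Replicates: singlicate.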
MC4R ag barr: activates human MC4R beta-arrestin recruitment; P32245; hit rate 0.98% among 360,000; AID 540308; U2OS MC4R beta-arrestin complementation, luminescence; percent of melanotan II response, DMSO zero; activation, % at 8.9 µM;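 active means activation above a per-plate cutoff, the mean activation of sample wells on that plate plus 3 SD, cut at about 8% in these data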
cAMP nonselect: nonselective cAMP signaling inhibitor, MC4R antagonist counter-screen. AID 602193. hit rate 26% among 1,600. parental U2OS, forskolin cAMP, LANCE TR-FRET. shares compounds with MC4R antag cAMP. inhibition, % at 6.5 µM;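 active means mean inhibition over triplicates above the low-control well mean plus 3 SD, set per campaign, cut at about 13% in these data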;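 further: signal is single emission at 671 nm which falls as cellular cAMP rises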
MC4R antag conf: human MC4R cAMP antagonism confirmation; inhibition, % at 6.5 µM; shares compounds with MC4R antag cAMP; hit rate 27% among 1,600; MC4R-expressing cells, MTII-stimulated cAMP, TR-FRET; in the data active means inhibition above about 29%
Of the large screens only hits and unclear results are named; the others gave an inactive call (follow-up assays come after a bar, where shown). Sampled rows, rich in hits. Any-hit rate of the full collection: about 1.9%.

COc1ccc(OC)c(Cc2nnc(CCC(=O)N3CCCCC3c3nccs3)o2)c1 (stereo not drawn)	MC4R antag cAMP 29.9 | cAMP nonselect inactive | MC4R antag conf inactive
Clc1ccc(-c2nnc3n2CCCCS3)cc1	MC4R antag cAMP 35.0 | cAMP nonselect inactive | MC4R antag conf inactive
O=C(NCc1ccco1)C(c1ccccc1)N(C(=O)Cc1cccs1)c1cccnc1 (stereo not drawn)	MC4R antag cAMP 29.5 | cAMP nonselect inactive | MC4R antag conf inactive
O/N=C/c1cccc[n+]1CCCCCC[n+]1ccccc1/C=N/O	none (no result: TLR4 MyD88 comp)
CCOC(=O)c1c(NC(C)=O)sc2c(OCCN(CC)CC)c(Br)ccc12	none
CC(C)CN(C(=O)COC(=O)c1nc(Cl)ccc1Cl)C1CCS(=O)(=O)C1 (stereo not drawn)	MC4R antag cAMP 35.6 | cAMP nonselect inactive | MC4R antag conf inactive
CC(C)C(=O)N1CCC2(CC1)Oc1ccc(Cl)cc1C(=O)C21CC(c2ccccc2)=NO1 (stereo not drawn)	MC4R antag cAMP 29 (no result: TLR4 MyD88 comp) | cAMP nonselect inactive | MC4R antag conf inactive
COc1cc(/C=N/N=C(/N)c2nonc2N)cc(Br)c1OCc1cccc(C)c1	none
O=C1/C(=C/c2ccc([N+](=O)[O-])cc2)C=C(c2ccccc2)N1c1ccc(O)cc1	MC4R antag cAMP 32.4 | cAMP nonselect inactive | MC4R antag conf inactive
COc1ccc2c(c1)c(CC(=O)Nc1ccc(C(C)=O)cc1)c(C)n2C(=O)c1ccc(Cl)cc1	MC4R antag cAMP 29.2 | cAMP nonselect inactive | MC4R antag conf inactive
O=[N+]([O-])c1cc(-c2nc(-c3ccncc3)no2)ccc1Cl	MC4R antag cAMP 39.4 | cAMP nonselect 18.4 | MC4R antag conf 47.3
COC(=O)c1cnn(-c2nc(OC)cc(OC)n2)c1C	none
CNc1nc(NCC2CCCCC2)c2sccc2n1	none (no result: TLR4 MyD88 comp, NTR1 agonist, TLR9-MyD88 block)
O=C(COC(=O)c1cnc(Cl)c(Cl)c1)NC1CCCCCC1	MC4R antag cAMP 29.2 (no result: TLR4 MyD88 comp) | cAMP nonselect 26.8 | MC4R antag conf 47.9
CC(=O)c1sc(C(C)(C)C)cc1NC(=O)c1ccccc1C(=O)O	MC4R antag cAMP 36.2 (no result: TLR4 MyD88 comp, TLR9-MyD88 block) | cAMP nonselect 31.9 | MC4R antag conf 55.9
CC1CC(Nc2ccccc2)c2ccccc2N1C(=O)c1ccncc1 (stereo not drawn)	MC4R antag cAMP 33.6 | cAMP nonselect inactive | MC4R antag conf inactive
CCN(C(=O)COC(=O)/C=C/c1cnc2ccccc2n1)C1CCS(=O)(=O)C1 (stereo not drawn)	MC4R antag cAMP 29 | cAMP nonselect inactive | MC4R antag conf inactive
CS(=O)(=O)c1nc(-c2ccc(Br)cc2)cc(-c2ccccc2)c1C#N	MC4R antag cAMP 43.1 | cAMP nonselect 24.6 | MC4R antag conf 65.0
CC(c1ccco1)N(C(=O)c1ccccc1NS(=O)(=O)c1ccc(Cl)c([N+](=O)[O-])c1)c1ccccn1 (stereo not drawn)	MC4R antag cAMP 39.2 | cAMP nonselect inactive | MC4R antag conf inactive
CC(C)OP(=O)(OC(C)C)C(C)NC(=O)Cc1ccccc1 (stereo not drawn)	none
COc1ccc(-c2cc(-c3ccccc3)c(C#N)c(S(C)(=O)=O)n2)cc1	MC4R antag cAMP 30.0 | cAMP nonselect 16.7 | MC4R antag conf 48.4
COC(=O)C(C)NC(=S)N1CCN(c2c(F)cc3c(=O)c(C(=O)O)cn(C4CC4)c3c2OC)CC1C (stereo not drawn)	none (no result: TLR4 MyD88 comp)
COC(=O)COc1ccc(S(=O)(=O)N2CCN(c3ccc(F)cc3)CC2)cc1	MC4R antag cAMP 30.8 | cAMP nonselect 15.6 | MC4R antag conf 45.5
NC(=O)CSc1ccc(-c2ccc(F)cc2)nn1	none
COc1cccc(CC2(CO)CCN(CC3=CC[C@H]4C[C@@H]3C4(C)C)CC2)c1	none
CCOc1ccc(N(CC(=O)N/N=C/c2cccnc2)S(C)(=O)=O)cc1	MC4R antag cAMP 30.6 | cAMP nonselect inactive | MC4R antag conf inactive
